# Assay results from ChEMBL document CHEMBL1926589, “2-Anilinonicotinyl linked 2-aminobenzothiazoles and [1,2,4]triazolo[1,5-b] [1,2,4]benzothiadiazine conjugates as potential mitochondrial apoptotic inducers” (Bioorg Med Chem, 2011).
# pIC50: −log10 of the molar value.
# Experiments:
# SiHa [1] = assay: Growth inhibition of human SiHa cells at 10 uM by sulforhodamine B assay; assay type: functional; details: read-out: GI
# Outline: (§1)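 Single-dose 10 µM screen by sulforhodamine B assay, reported as percent inhibition of cell proliferation. Cells grown in medium with 10% heat-inactivated FBS at 37 °C, 5% CO2, and treated at about 70% confluence or in log phase. Compounds dissolved in DMSO; controls received vehicle (<0.5% v/v).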
# HEp-2 = assay: Growth inhibition of human Hep2 cells at 10 uM by sulforhodamine B assay; assay type: functional; details: read-out: GI; outline: as §1
# SW-620 = assay: Growth inhibition of human SW620 cells at 10 uM by sulforhodamine B assay; assay type: functional; details: read-out: GI; outline: as §1
# DU-145 = assay: Growth inhibition of human DU145 cells at 10 uM by sulforhodamine B assay; assay type: functional; details: read-out: GI; outline: as §1
# HCT-15 = assay: Growth inhibition of human HCT15 cells at 10 uM by sulforhodamine B assay; assay type: functional; details: read-out: GI; outline: as §1
# A549 = assay: Growth inhibition of human A549 cells at 10 uM by sulforhodamine B assay; assay type: functional; details: read-out: GI; outline: as §1
# IMR-32 = assay: Growth inhibition of human IMR32 cells at 10 uM by sulforhodamine B assay; assay type: functional; details: read-out: GI; outline: as §1
# [2] = Growth inhibition of human 502713 cells at 10 uM by sulforhodamine B assay; assay type: functional; details: read-out: GI; outline: as §1
# SK-N-SH = assay: Growth inhibition of human SK-N-SH cells at 10 uM by sulforhodamine B assay; assay type: functional; details: read-out: GI; outline: as §1
# OVCAR-5 = assay: Growth inhibition of human OVCAR5 cells at 10 uM by sulforhodamine B assay; assay type: functional; details: read-out: GI; outline: as §1
# [3] = Therapeutic ratio of IC50 for african green monkey CV1 cells to IC50 for human HL60 cells; assay type: ADME, cell-based, HL-60; details: CV1 cells and HL60 cells, read-out: Ratio IC50
# CV-1 = assay: Growth inhibition of african green monkey CV1 cells after 48 hrs by MTT assay; assay type: cell-based; details: Chlorocebus aethiops, CV-1, 48 h
# SiHa [4] = assay: Growth inhibition of human SiHa cells after 48 hrs by MTT assay; assay type: functional, cell-based
# HL-60 [5] = assay: Growth inhibition of human HL60 cells after 48 hrs by MTT assay; assay type: functional, cell-based; details: HL-60, 48 h
# HL-60 [6] = assay: Induction of apoptosis in human HL60 cells assessed as late apoptotic cells at 1 uM after 24 hrs using Annexin V-FITC and propidium iodide staining by flow cytometry relative to control; assay type: functional
# Outline: (§2)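 HL-60 cells (1 x 10^5 per 1.5 mL) treated 24 h, washed twice in PBS and stained in binding buffer with annexin V-FITC and PI. Flow cytometry with FITC in FL-1 (530 nm) and PI in FL-2 (585 nm), using quadrant statistics: lower right taken as apoptotic, upper right as post-apoptotic necrotic. Representative of three independent experiments.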
# HL-60 [7] = assay: Induction of apoptosis in human HL60 cells assessed as early apoptotic cells at 1 uM after 24 hrs using Annexin V-FITC and propidium iodide staining by flow cytometry relative to control; assay type: functional; outline: as §2
# HL-60 [8] = assay: Induction of apoptosis in human HL60 cells assessed as non-viable necrotic cells at 1 uM after 24 hrs using Annexin V-FITC and propidium iodide staining by flow cytometry relative to control; assay type: functional; outline: as §2
SMILES,inhibition of growth at 10 µM (SiHa [1]) [%],inhibition of growth at 10 µM (HEp-2) [%],inhibition of growth at 10 µM (SW-620) [%],inhibition of growth at 10 µM (DU-145) [%],inhibition of growth at 10 µM (HCT-15) [%],inhibition of growth at 10 µM (A549) [%],inhibition of growth at 10 µM (IMR-32) [%],inhibition of growth at 10 µM [2] [%],inhibition of growth at 10 µM (SK-N-SH) [%],inhibition of growth at 10 µM (OVCAR-5) [%],selectivity ratio [3],pIC50 (CV-1),pIC50 (SiHa [4]),pIC50 (HL-60 [5]),Activity (HL-60 [6]) [%],Activity (HL-60 [7]) [%],Activity (HL-60 [8]) [%]
O=S1(=O)c2ccccc2N(c2ccccc2)c2nc(-c3cccnc3Nc3ccccc3)nn21,23,0,23,10,0,0,56,21,20,3,,,,,,,
COc1ccc2nc(NC(=O)c3cccnc3Nc3ccc(Cl)cc3)sc2c1,31,13,15,25,44,10,24,10,23,10,,,,,,,
O=S1(=O)c2ccccc2N(c2ccccc2)c2nc(-c3cccnc3Nc3ccc(Cl)cc3)nn21,30,57,68,6,0,46,31,18,27,1,,,,,,,
COc1ccc2nc(NC(=O)c3cccnc3Nc3cc(F)c(F)c(F)c3)sc2c1,63,7,52,28,21,6,55,43,47,25,,,,,,,
CN1c2ccccc2S(=O)(=O)n2nc(-c3cccnc3Nc3ccccc3)nc21,0,0,32,8,0,39,0,30,0,15,,,,,,,
O=C(Nc1nc2ccc([N+](=O)[O-])cc2s1)c1cccnc1Nc1ccc(Cl)cc1,53,69,65,52,66,83,45,63,48,26,2,6.10,< 4.30,6.40,,,
CN1c2ccccc2S(=O)(=O)n2nc(-c3cccnc3Nc3cc(F)c(F)c(F)c3)nc21,15,0,34,13,9,14,28,26,18,8,,,,,,,
CN1c2ccccc2S(=O)(=O)n2nc(-c3cccnc3Nc3ccc(Cl)cc3)nc21,13,0,34,9,0,28,3,28,3,10,,,,,,,
COc1ccc(Nc2ncccc2-c2nc3n(n2)S(=O)(=O)c2ccccc2N3C)cc1,11,13,24,8,0,70,15,13,20,4,,,,,,,
O=S1(=O)c2ccccc2N(c2ccccc2)c2nc(-c3cccnc3Nc3cc(F)c(F)c(F)c3)nn21,26,52,22,14,0,3,48,14,16,2,,,,,,,
COc1ccc2nc(NC(=O)c3cccnc3Nc3ccccc3)sc2c1,63,33,29,25,0,9,26,11,26,6,,,,,,,
COc1ccc2nc(NC(=O)c3cccnc3Nc3ccc(F)cc3)sc2c1,35,32,21,32,0,5,2,2,24,3,,,,,,,
COc1ccc(Nc2ncccc2C(=O)Nc2nc3ccc(OC)cc3s2)cc1,55,0,43,22,0,20,40,21,44,8,,,,,,,
O=S1(=O)c2ccccc2N(c2ccccc2)c2nc(-c3cccnc3Nc3ccc(Cl)cc3Cl)nn21,23,25,27,20,0,66,11,19,23,8,,,,,,,
CC(=O)O[C@H]1C(=O)[C@@]2(C)[C@H]([C@H](OC(=O)c3ccccc3)[C@]3(O)C[C@H](OC(=O)[C@H](O)[C@@H](NC(=O)c4ccccc4)c4ccccc4)C(C)=C1C3(C)C)[C@]1(OC(C)=O)CO[C@@H]1C[C@@H]2O [PACLITAXEL],49,,73,42,37,41,46,59,20,51,,,,,,,
COc1ccc2nc(NC(=O)c3cccnc3Nc3ccc(Cl)cc3Cl)sc2c1,16,17,10,17,24,0,6,4,14,4,,,,,,,
O=c1[nH]cc(F)c(=O)[nH]1 [FLUOROURACIL],44,,76,,44,,71,21,7,22,,,,,,,
O=C(Nc1nc2ccc([N+](=O)[O-])cc2s1)c1cccnc1Nc1ccc(F)c(Cl)c1,13,61,34,9,0,78,3,28,3,3,,,,,,,
CC[C@@]1(O)C(=O)OCc2c1cc1n(c2=O)Cc2cc3ccccc3nc2-1 [CAMPTOTHECIN],,,,,,,,,,,,,,,11,17,52
COc1ccc(Nc2ncccc2-c2nc3n(n2)S(=O)(=O)c2ccccc2N3c2ccccc2)cc1,0,10,14,5,0,0,0,2,0,2,,,,,,,
